BB579 growth dn = growth inhibitors of yeast BB579 in restrictive medium, primary screen, yeast lifespan-shortening project, S. cerevisiae; OD615, 48 h; inhibition, % at 10 µM; 140,000 compounds, 0.51% hits; AID 804, 2007;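 active = inhibition above a set limit, 3 SD over the mean compound inhibition, cut at about 44% in these data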
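Assay system – yeast BB579 (DeaD) · Dosing – single compound dose of 10 µM, 0.25% DMSO final · Detection – OD615 turbidity measurement · Buffer or medium – CSMM-D restrictive synthetic medium containing dextrose (glucose) · Benchmarks – positive control amphotericin B 10 µg/mL · Incubation – 48 h exposure, 30 °C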
Yeast life ext = compounds extending yeast replicative lifespan, primary screen, S. cerevisiae, OD615. S. cerevisiae growth with nicotinamide; deaD strain in restrictive glucose medium. inhibition of the nicotinamide effect, % at 10 µM. 130,000 compounds, 0.68% hits. AID 775, 2007;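 active = inhibition above a set limit, placed 3 SD over the median of all compounds, cut at about 26% in these data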
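Buffer or medium: CSMM-D glucose medium, restrictive; test system: modified budding yeast, DeaD strain; compound: single dose 10 µM compound, 0.25% DMSO; schedule: culture preincubation 4 h, compound exposure 48 h, both 30 °C; detection: optical density (absorbance) at 615 nm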
WT yeast gro inh = growth inhibition of WT strain, primary screen, mitochondrial fusion inhibitor project, WT and mutant strains, chemical genetic; AID 1362, 2008; mitochondrial fusion phenotypic screen; 190,000 compounds, 2.1% hits; inhibition, % at 10 µM; in the data active = inhibition above about 58%; tested in S. cerevisiae
RAM inhibit = inhibitors of the yeast RAM network, primary screen, dse1pr::URA3 reporter, 5-FOA selection | inhibition, % at 50 µM | 190,000 compounds, 1.8% hits | S. cerevisiae dse1pr::URA3 reporter, 5-FOA growth OD615, 2 d; analog-sensitive cbk1-as2 kinase mutant strain;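 active = inhibition above a set limit, 3 SD over mean compound inhibition, cut at about 8.4% in these data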;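 also: inhibition rescues growth on 5-FOA so higher OD means more RAM inhibition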
A number is an active result; i = inactive; nt = no result shown. In the library only some 4.3% were active in any assay of this set; here they are far more common.

SMILES	BB579 growth dn	Yeast life ext	WT yeast gro inh	RAM inhibit
CC1=NNC(=O)/C1=C\c1cn(-c2ccccc2)nc1-c1ccc(F)cc1	nt	nt	90	i
CCOC(=O)c1[nH]c2ccc(OCC)cc2c1NC(=O)CN1CCC2(CC1)OCCO2	i	57.0	i	i
Cc1cccc(NC(=O)N2CCC(NC(=O)c3ccccc3C)CC2)c1	i	i	i	9.6
O=C(N/N=C/c1ccc(Br)cc1)c1ccccc1-n1cccc1	i	i	i	i
Cc1cc(NC(=O)c2ccccc2-c2ccccc2)ccc1Br	i	i	72	i
O=[N+]([O-])c1cc2oc3c(c2c(C=NCc2ccncc2)c1O)CCCC3	i	67	i	i
COc1ccc2[nH]c(C)c(CCN(Cc3cccs3)C(=S)Nc3ccc(F)cc3)c2c1	i	i	i	i
O=C(Nc1nc(-c2ccccn2)cs1)c1ccc(Br)s1	99	i	60	i
COC(=O)N[C@H](CC(C)=O)c1ccccc1	i	i	i	i
Cc1c(N=Cc2cc(Br)cc(Br)c2O)cccc1C(=O)O	98	i	i	i
Cc1cc(Nc2cccc(C(F)(F)F)c2)n2nc(C)nc2n1	i	i	79	i
CC(Cc1ccccc1)C(=O)N(C)Cc1cccnc1 (centres undefined)	i	i	i	i
O=C(Nc1ncc(Cc2cccc(Cl)c2)s1)c1cccs1	i	i	80.6	i
O=C(O)CCn1cc(/C=N/O)c(-c2cccc([N+](=O)[O-])c2)n1	nt	nt	i	i
Cc1ccc(C)c(S(=O)(=O)Nc2nc3ccc(S(N)(=O)=O)cc3s2)c1	nt	nt	i	i
CN(CC(=O)NCc1ccccc1)S(=O)(=O)c1cnc[nH]1	i	i	i	i
Cc1ccc(CNC(=O)CCNC(=O)c2ccco2)cc1	i	i	95	i
Cc1ccc(/C=C2\C(=O)ON=C2c2ccccc2)o1	nt	nt	i	i
O=C(O)Cc1c(C(=O)O)nnn1-c1ccc(Cl)cc1Cl	nt	nt	i	i
CCC(C)(C)NC(=O)CN(C(=O)c1snc(C(N)=O)c1N)c1ccc2c(c1)OCCO2	i	i	73	i
O=C(CCn1nc(-c2ccccc2)c2ccccc2c1=O)NCC1CCCO1 (centres undefined)	i	i	63	i
COc1ccccc1NC(=S)NC1CCCCCC1	i	i	59	i
CC(C(=O)OCC(=O)Nc1cccc(S(=O)(=O)N(C)C)c1)N1C(=O)c2ccccc2C1=O (centres undefined)	nt	nt	i	i
COc1cccc(NC(=O)C(NC2CCCC2)c2ccccc2)c1 (centres undefined)	i	i	i	i
O=C(Nc1nc2c(s1)CN(Cc1ccccc1)CC2)c1c(F)cccc1F	nt	nt	i	i
SMILES	BB579 growth dn	Yeast life ext	WT yeast gro inh	RAM inhibit
COc1ccc(-c2cc(C)nc3c(-c4ccccc4)cnn23)cc1	nt	nt	i	9.0
O=C(NC(=S)Nc1ccc(N2CCCCC2)cc1)c1ccco1	i	i	i	i
CCOC(=O)/C(C#N)=C/c1cc2ccc(C)cc2nc1Cl	i	32	i	i
CC1(C)OC(=O)N(c2ccccc2)C12C=Cc1c(ccc3ccccc13)O2 (centres undefined)	i	nt	78	i
C#CC[N+](C)(C)CCCCCCCCCCCC	i	i	78	i
CC(=O)OC(COc1ccccc1)Cn1cnc2cc(C)c(C)cc21 (centres undefined)	nt	nt	i	i
COc1cc2c(cc1NC(=S)Nc1cccc3ccccc13)oc1ccccc12	i	i	69	i
Cc1ccc(S(=O)(=O)NCCc2nnc3ccc(SCC(=O)Nc4nc5ccccc5s4)nn23)cc1	i	i	i	10.0
COc1ccccc1CN=Cc1[nH]c2ccc(Br)c(Cl)c2c1O	i	i	67	i
COc1cccc2cc(/C(=N/O)c3ccccc3)oc12	nt	nt	i	i
O=C(CCOc1ccccc1)Nc1nnc(-c2ccc3c(c2)OCCO3)o1	nt	nt	i	i
CC1=CN2C(=N)/C(=C/c3ccc([N+](=O)[O-])o3)C(=O)N=C2S1	i	33	86	i
O=C(Nc1nc2ccc(F)cc2s1)c1ccccn1	nt	nt	79	i
CCCCNC1=CC(=O)C(=O)c2ccccc21	nt	nt	i	i
S=C(Nc1ccc(Br)cc1)NC1CCCCC1	i	i	i	i
Cc1csc(=Nc2cccnc2)n1CC1CCCCC1	i	i	73	i
COc1cc(OC)cc(-n2nnnc2SCC(=O)N2CCCc3ccccc32)c1	i	i	i	8.9
O=C(COC(=O)c1ccccc1[N+](=O)[O-])Nc1cc(S(=O)(=O)N2CCOCC2)ccc1N1CCCC1	nt	nt	i	i
CCC(=O)Nc1cccc(C(=O)/C=C/c2cc(Br)ccc2OC)c1	i	i	89	9.6
Cc1noc(C)c1COc1ccc(C(=O)OCC(=O)Nc2ccc3c(c2)OCO3)cc1	i	i	i	i
COc1ccc2cc3c(N)nn(C(=O)C4CCC(C(C)(C)C)CC4)c3nc2c1 (centres undefined)	i	i	92	i
Cc1cccc2cc(-c3ccccc3)c(-c3ccccc3)c[n+]12	i	i	72	i
COc1ccc(-c2nc(N3CCCCCC3)sc2C(=O)c2ccccc2)cc1	i	i	i	i
CC1=C(C(=O)Nc2ccccc2C)C(c2cccs2)NC(=S)N1 (centres undefined)	i	i	i	i
Cc1sc2nc(SCc3nc4ccccc4[nH]3)n(Cc3ccco3)c(=O)c2c1C	i	i	i	i
SMILES	BB579 growth dn	Yeast life ext	WT yeast gro inh	RAM inhibit
COc1ccc(-n2nc(C(=O)NCC(=O)NCc3ccco3)c3ccccc3c2=O)cc1	i	i	i	i
COC(=O)C1=C(C)N=c2s/c(=C/c3cccs3)c(=O)n2C1c1cccs1 (centres undefined)	i	i	i	9.2
O=C(Nc1ccccc1)C1=C[C@H](c2csc3ccccc23)C[C@H](OCc2ccc(CO)cc2)O1	nt	nt	i	i
Cc1ccc(N(CC(=O)NCCSCc2ccco2)S(=O)(=O)c2ccc(F)cc2)cc1	nt	nt	i	i
Cc1cccc(NC(=O)c2cc3n(n2)C(C(F)(F)F)CC(c2ccc4c(c2)OCO4)N3)c1 (centres undefined)	i	i	67	i
NS(=O)(=O)c1ccc(CCNC(=O)COC(=O)/C=C/c2ccc(Cl)cc2)cc1	nt	nt	i	i
C/C(=N\N=C(/N)SC1CC(=O)N(c2ccc(Br)cc2)C1=O)c1cccs1 (centres undefined)	i	i	65	i
C=CCNC(=O)CC(=O)N/N=C/c1cccc(C)c1	i	i	i	i
CCOc1ccc(CC(=O)C2C(=O)CC(C)(C)CC2=O)cc1OCC	i	i	i	i
Cc1ccc(C2CCN(C(=S)NC(C)(C)C)C2)cc1 (centres undefined)	nt	nt	i	i
CC(=O)C1=C(C)N(Cc2ccccc2)C(=O)N[C@@H]1c1cccc(C(F)(F)F)c1	i	29	i	i

Screening results (PubChem BioAssay)
